Most compounds without a hit are left out; they make up all but 4.5% or so of the library.
OX1R antag-1 = blocks the human orexin 1 receptor | O43613 | OX1R-expressing cells, FRET antagonist read-out | inhibition, % at 6.6 µM | actives 1.8% (n = 330,000); in the data active = inhibition mostly above about 38%, no sharp cut-off; inactive = mostly below about 40%
Target sequence (O43613 whole entry, looked up): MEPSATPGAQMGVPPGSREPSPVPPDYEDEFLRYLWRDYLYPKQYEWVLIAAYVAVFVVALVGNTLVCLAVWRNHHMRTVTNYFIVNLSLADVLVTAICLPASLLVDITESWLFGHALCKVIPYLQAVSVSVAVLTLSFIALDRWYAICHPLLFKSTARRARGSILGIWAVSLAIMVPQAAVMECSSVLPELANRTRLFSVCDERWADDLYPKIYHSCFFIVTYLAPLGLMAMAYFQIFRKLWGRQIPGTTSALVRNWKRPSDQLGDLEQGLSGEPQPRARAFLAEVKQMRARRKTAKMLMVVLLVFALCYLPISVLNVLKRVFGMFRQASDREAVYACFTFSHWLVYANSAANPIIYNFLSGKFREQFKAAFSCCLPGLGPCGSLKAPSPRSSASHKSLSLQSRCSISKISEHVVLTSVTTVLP
GPR7 antagonist = human neuropeptides B/W receptor 1 antagonism; P48145; GPR7-expressing cells, fluorescence antagonist assay; inhibition, % at 4.4 µM; actives 1.1% (n = 290,000); AID 1861; in the data active = inhibition above about 16%, passing the limit was not always enough;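 note: cells stimulated with the agonist NPW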
OX1R antag-2 = human HCRTR1 antagonism; inhibition, % at 5 µM; actives 0.43% (n = 330,000); CHO/OX1R cells, Fluo-8 calcium fluorescence, orexin A; O43613;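 active = inhibition above its plate's threshold, mean inhibition of all tested compounds on the plate plus 3 SD, cut at about 37% in these data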
CHO parental Ca = signal in parental CHO cells, OX1R antagonist counter-screen | parental CHO-K1, ATP-induced calcium, Fluo-8 fluorescence | inhibition, % at 5.6 µM | actives 0.63% (n = 330,000) | AID 463079;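 active = inhibition above that plate's mean sample inhibition plus 3 SD, cut at about 26% in these data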
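Test system: untransfected parental CHO cell line. Compound: one dose, 5.6 µM nominal. Detection: intracellular calcium via Fluo-8 no-wash fluorescent dye. Measure: % inhibition. Benchmarks: ATP-challenged DMSO wells low, unchallenged DMSO wells high.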
TAAR1 antagonist = human TAAR1 antagonism; CHO RD-HGA16 TAAR1, Fluo-8 calcium fluorescence, antagonist; inhibition, % at 3 µM; actives 1.5% (n = 360,000); AID 624466;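 active = inhibition above a per-plate cutoff, the mean inhibition of test compounds on that plate plus 3 SD, cut at about 49% in these data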
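System: RD-HGA16 CHO cells with stable hTAAR1 and Gα16 | Probe or stimulus: EC80 β-phenethylamine stimulus | Dosing: 3 µM, single point | Times: Dye loading 75 min at 37 °C, then 30 min room temperature | Measured by: Fluo-8 calcium-sensitive fluorescence | Read-out basis: % inhibition of agonist calcium response | Replicates: n of 1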
TAAR1 agonist = human TAAR1 agonism; Q96RJ0; CHO RD-HGA16 TAAR1, Fluo-8 calcium fluorescence; vehicle wells 0%, saturating PEA agonist 100%; activation, % at 3 µM; actives 0.99% (n = 360,000); AID 624467;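 active = activation above the mean activation of all test compounds in the run plus 3 SD, cut at about 38% in these data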
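Assay system: CHO-derived RD-HGA16 cells with stable Gα16 and human TAAR1; timing: 17-24 h seeding, 75 min 37 °C dye, 30 min RT; read-out: % activation from peak over basal fluorescence ratio, DMSO-to-PEA scaled; measured by: kinetic Fluo-8 calcium fluorescence; benchmarks: low control DMSO, high control PEA (EC100); doses: 3 µM single concentration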
Hits are given with their value; n = inactive; x = not tested or not shown.

SMILES	OX1R antag-1	GPR7 antagonist	OX1R antag-2	CHO parental Ca	TAAR1 antagonist	TAAR1 agonist
CC(=O)Nc1ccc(NC(=O)c2csc([C@@H]3C[C@H](O)[C@@H](CO)O3)n2)cc1	x	x	x	x	n	n
CCN(C(=O)c1cccc(Br)c1)C1CCS(=O)(=O)C1 (stereo unspecified)	n	x	n	n	n	n
COc1cccc(OCc2cc(C(=O)N(C)Cc3nc4ccccc4[nH]3)no2)c1	n	n	n	n	n	n
COc1cc(-c2nnc(COC(=O)C3c4ccccc4Oc4ccccc43)o2)cc(OC)c1OC	43	n	n	n	n	n
COc1cccc(-c2nn(C)c3sc(C(=O)N4CCOCC4)cc23)c1	n	n	n	n	n	n
NC(=O)C1CCN(c2cc(N3CCOCC3)ccc2[N+](=O)[O-])CC1	n	n	n	n	n	n
Cc1ccc(S(=O)(=O)N(C)C)cc1NC(=O)C1CCCCN1S(=O)(=O)c1ccccc1 (stereo unspecified)	n	x	n	n	n	n
COC(=O)CC#C[C@H](C)[C@@H](NS(=O)(=O)c1ccc([N+](=O)[O-])cc1)C(C)(C)C	x	x	x	x	n	n
CCOC(=O)C1CCCN(c2c(N3CCc4ccccc4C3)c(=O)c2=O)C1 (stereo unspecified)	x	22	x	x	x	x
O=C(NCC(=O)N1CCN(S(=O)(=O)c2c(F)cccc2F)CC1)c1ccccc1F	x	x	x	x	n	n
COc1ccccc1OCC(=O)Nc1ccc(-c2nnc(-c3ccco3)o2)cc1	64	n	n	n	n	n
CCN=C(Nc1ccc2c(c1)OCO2)SC1CC(=O)N(c2ccc(OC)cc2)C1=O (stereo unspecified)	n	n	n	n	50.4	n
CN(C(=O)COC(=O)CSc1ccc(C(N)=O)cc1[N+](=O)[O-])C1CCCCC1	47.1	x	n	n	n	n
O=S(=O)(c1ccc(N2CCCC2)cc1)C(F)(F)F	n	n	n	40	n	n
Cc1ccc(C)c(S(=O)(=O)N2CCCC2CNC(=O)C(=O)NC2CC2)c1 (stereo unspecified)	n	x	n	n	n	n
O=[N+]([O-])c1ccc(OC2OCC(O)C(O)C2O)cc1 (stereo unspecified)	x	x	x	x	n	n
Nc1c(Cl)ncnc1N/N=C/c1cccc(O)c1	72	n	n	n	n	n
FC(F)C(F)(F)C(F)(F)C(F)(F)c1cc(-c2ccccc2)n[nH]1	42.2	n	52.5	86.6	n	n
CC(C)N(Cc1nc(-c2ccccc2)no1)S(=O)(=O)c1ccccc1	n	n	n	60	n	n
Cc1cc(NC(=O)CSC2=NS(=O)(=O)c3ccccc3N2)no1	n	x	n	n	n	n
O=C(O)C1CCCN(S(=O)(=O)c2ccccc2[N+](=O)[O-])C1 (stereo unspecified)	n	n	n	n	n	n
Cc1cc(NC(=O)C(C)SCC(=O)N(C)Cc2ccccc2F)no1 (stereo unspecified)	n	x	n	n	n	n
Cc1cc(=O)oc2cc(OCC(=O)N3CCN(C(=O)C4COc5ccccc5O4)CC3)ccc12 (stereo unspecified)	n	n	n	n	n	n
C=CC[C@H]1CC(C)=C[C@H](CC=C)N1C(=O)c1cc(COc2ccccc2SC)on1	n	n	n	44.4	52.8	n
O=C(Nc1ccccc1F)C1CCCN1S(=O)(=O)c1ccc(Cl)cc1 (stereo unspecified)	46	x	n	n	n	n
SMILES	OX1R antag-1	GPR7 antagonist	OX1R antag-2	CHO parental Ca	TAAR1 antagonist	TAAR1 agonist
COc1cc(-c2coc3c(C(=O)NCc4ccc(N(C)C)cc4)cccc23)ccc1O	x	x	x	x	n	n
COc1ccc(CCNc2nc(-c3ccc(O)cc3)cs2)cc1OC	32.1	n	61.0	58.1	n	n
CCCCOc1ccc(C(=O)NC)cc1	n	n	n	n	n	n
O=C(CCC(=O)c1ccc(F)cc1)Nc1cccc(Br)c1	n	n	n	38	n	n
COCCNC(=O)c1ccc2c(c1)S(=O)(=O)c1cc(Cl)ccc1C2=O	42	x	n	n	n	n
COc1cccc(-c2nn(-c3ccc(C)cc3)cc2C(=O)N2CCc3cc(OC)c(OC)cc3C2)c1	46	x	n	n	63	n
COc1ccccc1Cc1c(-c2cccc(Cl)c2)nc2c3ccccc3ccn12	x	x	x	x	n	n
O=C(CC1SC(=Nc2ccccc2)N(CCCO)C1=O)Nc1ccc(Cl)cc1 (stereo unspecified)	n	n	77	66	x	x
COC(=O)CSc1nc(-c2cccs2)ccc1C#N	68	n	n	n	n	n
COc1cccc(CNC(=O)CSc2nc3ccc(C)cc3[nH]2)c1	42	n	n	n	n	n
Cn1c(Sc2ccc(C(=O)O)cc2[N+](=O)[O-])nnc1-c1ccccc1	56.7	n	n	n	n	n
COc1cc(OC)cc(C(=O)NCc2cc(C)nc3ccccc23)c1	63	n	n	n	n	n
O=C(CCSc1nnc(-c2ccco2)o1)Nc1ccccc1	n	n	n	n	n	n
CN(CCO)S(=O)(=O)c1ccc2c(c1)C(=NN)c1cc(S(=O)(=O)N(C)CCO)ccc1-2	n	n	n	n	n	n
C/C(=N\NC(=O)c1ccc([N+](=O)[O-])cc1)c1cc2ccccc2oc1=O	68	n	n	n	n	n
CCC(=O)Nc1cccc(-c2nnc(-c3ccccc3)o2)c1	n	x	n	n	n	n
CC(C)(C)c1nc(NC(=O)Nc2ccccc2)sc1Br	n	32	60	47	n	n
COc1ccc(CCNC(=O)c2cc(C3CC3)nc3c2cnn3C(C)C)cc1OC	n	x	n	n	n	n
O=C(Nc1ccccc1O)c1ccc2c(c1)C(=O)N(Cc1ccco1)C2=O	x	n	x	x	51	n
O=C1c2ccccc2S(=O)(=O)c2cc(C(=O)N3CCN(C(=O)c4ccccc4)CC3)ccc21	n	x	n	n	n	n
CC(O)(c1ccc(Cl)cc1)C(c1ccccc1)c1ccccn1 (stereo unspecified)	x	x	x	x	n	n
Cc1cc(=O)[nH]c(SCC(=O)Nc2ccc(N3CCCCC3)cc2)n1	n	x	n	43	n	n
CCc1nc2c(OCc3cccc(OC)c3)cccn2c1N(C)C(=O)c1ccccc1F	x	x	x	x	n	n
Cc1ccc(N2C(=O)[C@@H]3[C@H](C2=O)[C@H]2C=CC=NN2[C@@H]3C(=O)Nc2ccccc2)cc1	n	n	n	n	n	n
Cc1ccnc(NC(=O)COc2ccc(Cl)cc2)n1	n	19	n	n	n	n
COCCNC(=O)COC(=O)/C=C/c1cnc2ccccc2n1	48.3	n	n	n	n	n
Cc1cc(C)n(C(C)CNC(=O)c2ccc3c(c2)OCO3)n1 (stereo unspecified)	n	n	n	n	n	n
O=C(NCC(c1cccs1)N1CCOCC1)c1cc2ccccc2oc1=O (stereo unspecified)	26	x	n	n	n	n

Bioassay records from PubChem.
